Laboratory results taken from ChEMBL document CHEMBL3817736, “Discovery of Bifunctional Oncogenic Target Inhibitors against Allosteric Mitogen-Activated Protein Kinase (MEK1) and Phosphatidylinositol 3-Kinase (PI3K)” (J Med Chem, 2016).
Activity calls are given as the source filed them. The calls are words filed in the database; no cut-off is given here.

What was measured:
[1] = biological target: Dual specificity mitogen-activated protein kinase kinase 1 (Mus musculus, UniProt P31938); test: Inhibition of MEK1 in mouse C26 cells assessed as inhibition of ERK1/2 phosphorylation incubated for 1 hr by Western blotting; assay type: cell-based
[2] = system: A549; test: Cytotoxic activity against human A549 cells assessed as reduction in cell viability incubated for 48 hrs by alamar blue assay; assay type: functional, cell-based
In short: (§1)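 Cells grown in RPMI with 10% heat-inactivated FBS and 1% penicillin/streptomycin/glutamine at 37 °C, 5% CO2. Compounds made as 10 mM DMSO stocks, serially diluted in RPMI. Controls received media with 1% DMSO. Viability read by AlamarBlue fluorescence 48 h after dosing. Combination treatments used co-administered single agents.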

[3] = system: D54; test: Cytotoxic activity against human D54 cells assessed as reduction in cell viability incubated for 48 hrs by alamar blue assay; assay type: functional, cell-based; in short: as §1
[4] = system: D54; test: Cytotoxic activity against human D54 cells assessed as reduction in cell viability incubated for 48 hrs in presence of ZSTK474 by alamar blue assay; assay type: functional, cell-based; in short: as §1
[5] = system: D54; test: Cytotoxic activity against human D54 cells assessed as reduction in cell viability incubated for 48 hrs in presence of PD0325901 by alamar blue assay; assay type: functional, cell-based; in short: as §1
[6] = system: Mus musculus; test: In-vivo inhibition of PI3K in human A549 cells xenografted nude Foxn1nu mouse assessed as reduction in tumor AKT phosphorylation dosed through oral gavage 2 hrs before mouse sacrifice by Western blot method; assay type: functional, organism-based
In short: (§2)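 Five-week-old athymic nude Foxn1nu mice given s.c. flank injections of 1×10^6 cells in 50% RPMI/50% Matrigel (n=2 per tumor type). At about 150 mm³ tumor volume, mice were fasted 4 h, then dosed by oral gavage with 375 mg/kg in DMSO:HPBCD (3:2) or vehicle. Sacrifice at 2 h. Excised tumors analysed by western blot for pERK1/2 and pAKT.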

[7] = biological target: T1, Dual specificity mitogen-activated protein kinase kinase 1 (Homo sapiens, UniProt Q02750); test: Inhibition of MEK1 in human D54 cells assessed as inhibition of ERK1/2 phosphorylation at 1 to 25 uM incubated for 1 hr by Western blotting; assay type: cell-based
In short: (§3)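 Cells seeded 24 h before treatment, then exposed to compounds for 1 h; DMSO vehicle control. Lysis in NP-40 buffer (1% NP40, 150 mM NaCl, 25 mM Tris pH 8.0) with protease and phosphatase inhibitors. Protein measured by Lowry. Equal protein run on 4-12% Bis-Tris gels and blotted. Probes: pERK1/2 (Thr202/Tyr204), pAKT (S473), total ERK/AKT, β-actin; ECL detection.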

[8] = system: D54; test: Inhibition of PI3K in human D54 cells assessed as inhibition of AKT phosphorylation at 1 to 25 uM incubated for 1 hr by Western blotting; assay type: cell-based; in short: as §3
[9] = system: Mus musculus; test: In-vivo inhibition of MEK1 in human A549 cells xenografted nude Foxn1nu mouse assessed as reduction in tumor ERK1/2 phosphorylation dosed through oral gavage 2 hrs before mouse sacrifice by Western blot method; assay type: functional, organism-based; in short: as §2
[10] = biological target: T1, Dual specificity mitogen-activated protein kinase kinase 1; test: Inhibition of MEK1 in human A549 cells assessed as inhibition of ERK1/2 phosphorylation at 1 to 25 uM incubated for 1 hr by Western blotting; assay type: cell-based; in short: as §3
[11] = system: Mus musculus; test: In-vivo inhibition of MEK1 in human D54 cells xenografted nude Foxn1nu mouse assessed as reduction in tumor ERK1/2 phosphorylation dosed through oral gavage 2 hrs before mouse sacrifice by Western blot method; assay type: functional, organism-based; in short: as §2
[12] = system: A549; test: Inhibition of PI3K in human A549 cells assessed as inhibition of AKT phosphorylation at 1 to 25 uM incubated for 1 hr by Western blotting; assay type: cell-based; in short: as §3
[13] = system: Mus musculus; test: In-vivo inhibition of PI3K in human D54 cells xenografted nude Foxn1nu mouse assessed as reduction in tumor AKT phosphorylation dosed through oral gavage 2 hrs before mouse sacrifice by Western blot method; assay type: functional, organism-based; in short: as §2
[14] = Inhibition of PI3K (unknown origin) assessed as reduction in lipid kinase activity by fluorescence-based Adapta TR-FRET assay; design: species or system Homo sapiens
[15] = system: Mus musculus; test: In-vivo inhibition of MEK1 in human D54 cells xenografted nude Foxn1nu mouse assessed as reduction in tumor ERK1/2 phosphorylation at 375 mg/kg, po dosed 2 hrs before mouse sacrifice by Western blot method; assay type: functional; in short: as §2
[16] = biological target: T1, Dual specificity mitogen-activated protein kinase kinase 1; test: Inhibition of purified MEK1 (unknown origin) assessed as reduction in phosphorylation of inactive Erk2 incubated for 30 mins by Kinase-Glo luminescent kinase assay
[17] = system: Mus musculus; test: In-vivo inhibition of PI3K in human D54 cells xenografted nude Foxn1nu mouse assessed as reduction in tumor AKT phosphorylation at 375 mg/kg, po dosed 2 hrs before mouse sacrifice by Western blot method; assay type: functional; in short: as §2

T1 sequence (Q02750 whole entry): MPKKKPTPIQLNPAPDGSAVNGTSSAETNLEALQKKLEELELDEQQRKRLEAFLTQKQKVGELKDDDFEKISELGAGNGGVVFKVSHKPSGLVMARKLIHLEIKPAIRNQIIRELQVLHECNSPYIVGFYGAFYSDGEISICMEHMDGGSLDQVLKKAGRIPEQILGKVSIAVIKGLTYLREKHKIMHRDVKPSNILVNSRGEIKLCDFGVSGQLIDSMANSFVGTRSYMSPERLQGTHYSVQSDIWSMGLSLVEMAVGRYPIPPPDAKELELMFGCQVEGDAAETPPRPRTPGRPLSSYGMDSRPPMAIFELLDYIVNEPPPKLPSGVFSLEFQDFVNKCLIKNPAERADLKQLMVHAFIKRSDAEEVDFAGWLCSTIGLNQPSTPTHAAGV
Dual specificity mitogen-activated protein kinase kinase 1 (Mus musculus, UniProt P31938), sequence (P31938 whole entry): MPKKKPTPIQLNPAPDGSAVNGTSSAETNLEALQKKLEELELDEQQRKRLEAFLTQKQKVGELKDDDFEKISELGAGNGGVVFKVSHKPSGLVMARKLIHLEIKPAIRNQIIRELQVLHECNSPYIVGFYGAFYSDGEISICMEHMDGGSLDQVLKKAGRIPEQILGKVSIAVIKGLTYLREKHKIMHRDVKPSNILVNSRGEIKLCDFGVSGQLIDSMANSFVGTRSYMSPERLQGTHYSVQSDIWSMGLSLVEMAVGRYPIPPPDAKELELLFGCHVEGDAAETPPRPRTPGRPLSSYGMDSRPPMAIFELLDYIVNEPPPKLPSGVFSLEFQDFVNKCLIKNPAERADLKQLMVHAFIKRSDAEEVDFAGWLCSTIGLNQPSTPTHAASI

| inhibition [7] | inhibition [10] | Structure (SMILES) | inhibition [2] | inhibition [3] | inhibition [8] | inhibition [12] | further results |
| --- | --- | --- | --- | --- | --- | --- | --- |
| Active | Active | O=C(NOCCNCCCCCC(=O)N1CCN(c2nc(N3CCOCC3)nc(-n3c(C(F)F)nc4ccccc43)n2)CC1)c1ccc(F)c(F)c1Nc1ccc(I)cc1F | Dose-dependent effect | Dose-dependent effect | Active | Active | inhibition [6]: Active; inhibition [9]: Active; inhibition [11]: Active; inhibition [13]: Active |
| Active | Active | O=C(NOCCNCCCCS(=O)(=O)N1CCN(c2nc(N3CCOCC3)nc(-n3c(C(F)F)nc4ccccc43)n2)CC1)c1ccc(F)c(F)c1Nc1ccc(I)cc1F | Dose-dependent effect | Dose-dependent effect | – | – | IC50 [14]: 285 nM |
| Active | Active | O=C(CNCCONC(=O)c1ccc(F)c(F)c1Nc1ccc(I)cc1F)NCCCCCC(=O)N1CCN(c2nc(N3CCOCC3)nc(-n3c(C(F)F)nc4ccccc43)n2)CC1 | Dose-dependent effect | Dose-dependent effect | Active | Active | – |

Second part, the compound before the results:

| Structure (SMILES) | inhibition [7] | inhibition [10] | inhibition [2] | inhibition [3] | inhibition [8] | inhibition [12] | further results |
| --- | --- | --- | --- | --- | --- | --- | --- |
| CNCCONC(=O)c1ccc(F)c(F)c1Nc1ccc(I)cc1F | – | – | – | – | – | – | IC50 [1]: 20 nM |
| O=C(NOC[C@H](O)CO)c1ccc(F)c(F)c1Nc1ccc(I)cc1F | – | – | Dose-dependent effect | Dose-dependent effect | – | – | Activity [4]: Active |
| FC(F)c1nc2ccccc2n1-c1nc(N2CCOCC2)nc(N2CCOCC2)n1 | – | – | Dose-dependent effect | Dose-dependent effect | – | – | Activity [5]: Active |
| O=C(NOCCOCCOCCOCCN1CCN(c2nc(N3CCOCC3)nc(-n3c(C(F)F)nc4ccccc43)n2)CC1)c1ccc(F)c(F)c1Nc1ccc(I)cc1F | Active | Active | Dose-dependent effect | Dose-dependent effect | Active | Active | IC50 [14]: 191 nM; inhibition in vivo at 375 mg/kg [15]: 95%; IC50 [16]: 0.015 nM; inhibition in vivo at 375 mg/kg [17]: 67% |
